Published values collected from several papers.
Protocols differ between the studies behind these lines.
Cell line: MCF-10A
Effect on: cell growth or viability

SMILES	test	conditions	IC50 [µM]
COc1ccc(C(=O)N/N=C/c2cn(S(=O)(=O)c3ccc(C)cc3)c3ccccc23)cc1	MTT	48 h	> 50
CC(=O)O[C@H]1C(=O)[C@@]2(C)[C@H]([C@H](OC(=O)c3ccccc3)[C@]3(O)C[C@H](OC(=O)[C@H](O)[C@@H](NC(=O)c4ccccc4)c4ccccc4)C(C)=C1C3(C)C)[C@]1(OC(C)=O)CO[C@@H]1C[C@@H]2O	MTT	48 h	> 100
Cc1ccc(S(=O)(=O)n2cc(/C=N/NC(=O)c3cccc4ccccc34)c3ccccc32)cc1	MTT	48 h	> 50
CC(C)Cc1ccc([C@H](C)C(=O)O)cc1	SRB	72 h	435
CCOC(=O)c1c(C)nc2ccc(-c3ccc(OCc4ccccc4)c(F)c3)cc2c1O	MTT	48 h	> 100
CN(C)C(=S)[N-]N=C(c1ccccn1)c1ccccn1.[O]=[V+]=[O]	MTT	48 h	19.2
CCOC(=O)c1c(C)nc2ccc(-c3ccc(F)cc3)cc2c1O	MTT	48 h	> 100
CO[C@H]1[C@H](O[C@H]([C@H]2O[C@@H](n3ccc(=O)[nH]c3=O)[C@H](O)[C@@H]2O)[C@H](NCCCNC(=O)[C@@H](NC(=O)[C@@H](NC(=O)N[C@H](C(=O)O)C(C)C)[C@@H]2CCN=C(N)N2)[C@@H](OC(=O)CCCCCCCCCCCCN(O)C(=N)N)C(C)C)C(=O)O)O[C@H](CN)[C@H]1O	WST-1	–	> 35
CCOC(=O)c1c(C)nc2ccc(-c3ccc(F)c(F)c3)cc2c1O	MTT	48 h	> 100
Cc1ccc(S(=O)(=O)n2cc(/C=N/NC(=O)c3ccc(C)c(F)c3)c3ccccc32)cc1	MTT	48 h	> 50
CO[C@H]1[C@H](O[C@H]([C@H]2O[C@@H](n3ccc(=O)[nH]c3=O)[C@H](O)[C@@H]2O)[C@H](NCCCNC(=O)[C@@H](NC(=O)[C@@H](NC(=O)N[C@H](C(=O)O)C(C)C)[C@@H]2CCN=C(N)N2)[C@@H](O)C(C)C)C(=O)O)O[C@H](CN)[C@H]1O	WST-1	–	> 35
